Experimental data reported in paper PMC8489793 (ACS chemical biology, 2019).
Entries after “also recorded” stand apart in the source; their conditions may differ.

Assays:
[1] = system: primary mouse mammary epithelial cells (MECs) organoids; test: 3D organoid model of normal mammary growth and branching morphogenesis; format: cell-based; conditions: for organoids killed: 3D branching assay; for delay in branching morphogenesis: single agent
Outline: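 Primary mouse mammary epithelial cells embedded in Matrigel and stimulated to branch with FGF2. Test compound and/or ZnSO4, or vehicle, added from 48 h. At 144 h, organoids stained with Hoechst (nuclei), calcein AM (live) and SYTOX Orange (dead), then imaged.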

[2] = system: a variety of cancer cell lines; conditions: read-out: IC50s; cited from earlier work
[3] = system: transformed and untransformed cell types; format: cell-based; conditions: ZNA (30 μM) or clioquinol (30 μM) with ZnSO4; propidium iodide
[4] = system: untransformed mouse MECs and MCF-10A cells, in comparison to MCF-7 cells; test: intracellular Zn^2+ by FluoZin-3, comparison of zinc interactors; format: cell-based; conditions: 3 h, absence of exogenous Zn^2+
[5] = system: transformed and untransformed cells; test: cell viability; format: cell-based; conditions: 48 h; ATP quantification
[6] = system: MCF-7 cells; test: FluoZin-3 and LysoTracker colocalization; format: cell-based, human; conditions: ZNA (30 μM) and ZnSO4 (30 μM), 2 h
Outline: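 Cells exposed 2 h to test compound (30 μM) and/or ZnSO4 (30 μM). Costained with FluoZin-3 (zinc), LysoTracker (lysosomes) and Hoechst, then imaged by fluorescence microscopy. Overlap of FluoZin-3 and LysoTracker signals quantified.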

[7] = system: MCF-7, T47D, and MDA-MB231 breast cancer cell lines; test: dose–response assays in breast cancer cell lines; format: cell-based, human; conditions: malignant cell lines; 5 days
Outline: (§1)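 Viability dose–response after 5 days of treatment in untransformed MCF-10A cells and in MCF-7, T47D and MDA-MB-231 breast cancer lines. Mean and SD of three replicates.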

[8] = system: MCF-10A; test: dose–response assay in untransformed mammary epithelial cell line; format: cell-based, human; conditions: 5 days
Outline: as §1

[9] = system: MCF-7 cells; test: cellular proliferation by EdU incorporation; format: cell-based, human; conditions: 6 h
Outline: (§2)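 Proliferation measured as percent EdU incorporation after 6 h with test compound (30 μM) and/or ZnSO4 (30 μM). Mean and SEM of three experimental replicates; compared against control.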

[10] = system: MCF-7 cells; test: intracellular Zn^2+ by FluoZin-3 and flow cytometry; format: cell-based, human
Outline: (§3)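 Intracellular free Zn2+ measured by FluoZin-3 staining and flow cytometry after 1, 3, 24 or 48 h of treatment with test compound, with or without ZnSO4. For MCF-7, an extra 24 h arm included actinomycin D to block transcription. Mean and SEM of three replicates, compared with control.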

[11] = system: metal trafficking genes in MCF-10A cells; test: RT-PCR of metal trafficking gene induction; format: cell-based, human; conditions: ZNA 30 μM, 3 or 24 h, normalized to GAPDH
Outline: (§4)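 Real-time PCR of metal trafficking gene induction after 3 or 24 h exposure to test compound at 30 μM, run in quadruplicate.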

[12] = system: MCF-10A cells; test: long-term colony formation after 24 h treatment; format: cell-based, human; conditions: 24 h treatment then 3 weeks without compound
Outline: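 Cells treated 24 h, then cultured 21 days in compound-free medium. Surviving colonies stained with crystal violet and quantified. Mean and SD of four replicates.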

[13] = system: MCF-7 cells; test: total cellular Zn^2+ by ICP-AES; format: cell-based, human; conditions: 3 h, ZNA or ZNA/ZnSO4
Outline: (§5)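 Total cellular zinc determined by inductively coupled plasma atomic emission spectroscopy after 3 h treatment with test compound alone or together with ZnSO4.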

[14] = system: MCF-10 and MCF-7 cell lines; test: cell viability; format: cell-based, human
Outline: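 Test compound combined with exogenously added transition metal ions. Viability read as cellular ATP content after 24 h of treatment. Mean and SEM of three replicates, each normalized to its respective control.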

[15] = system: MCF-10A and MCF-7 cells; test: evaluation of focused library; format: cell-based, human; conditions: MCF-7 versus MCF-10A; listed as compound 4
Outline: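 MCF-7 breast cancer and untransformed MCF-10A mammary epithelial cells were given a range of test compound concentrations to generate dose–response curves. MCF-7 EC50 was the mean of three replicates. ΔAUC was the difference in area under the curve between MCF-7 and MCF-10A.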

[16] = system: PyMT mammary tumors; test: transplanted PyMT mouse mammary tumor model; format: in vivo
Outline: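 PyMT-expressing mouse mammary cells were transplanted into the fat pads of 3-week-old female FVB mice. Tumour-bearing mice were assigned to four groups for 21 days: test compound 100 mg/kg i.p. once daily, 25 mM ZnSO4 continuously in drinking water, both, or PBS i.p. once daily. Mice were euthanised at 2 cm tumour diameter, and Kaplan–Meier survival analysis was used.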

[17] = system: cytosolic cathepsin in MCF-7 cells; test: cytosolic cathepsin activity / cytoplasmic fractionation; format: cell-based, human
Outline: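 Cells given test compound plus ZnSO4 for 6 h. Cytoplasmic cathepsin activity then measured with an enzymatic assay and expressed as mean activity relative to control. SEM of three experimental replicates.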

[18] = system: MCF-10A cells; test: intracellular Zn^2+ by FluoZin-3 and flow cytometry; format: cell-based, human
Outline: as §3

[19] = system: PyMT primary tumor organoids; test: 3D primary tumor organoid culture; format: cell-based; conditions: 144 h
Outline: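 PyMT mouse tumor cells embedded as organoids in Matrigel and cultured 144 h. Test compound and/or ZnSO4, or vehicle, present from 48 h to the end. Final staining with Hoechst, calcein AM (live) and SYTOX Orange (dead), then imaged.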

[20] = system: MCF-10A cells; test: cellular proliferation by EdU incorporation; format: cell-based, human; conditions: 6 h
Outline: as §2

[21] = system: cancer cells; test: long-term colony formation after 24 h treatment; format: cell-based, human; conditions: 24 h treatment then 3 weeks without compound
Outline: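 Cells were exposed to test compound for 24 h, then grown in compound-free medium for 21 days. Colonies were stained with crystal violet and quantified, and the mean and standard deviation of four replicates were reported.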

[22] = system: caspase 3/7, 8, or 9 activity in T47D, MDA-MB-231, and MCF-10A; test: quantification of caspase activity; format: cell-based, human; conditions: 6 or 72 h
Outline: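 Caspase activity quantified after 6 or 72 h exposure to test compound with ZnSO4; staurosporine used as positive control. Mean and SD of three replicates.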

[23] = system: MCF-10A cells; test: total cellular Zn^2+ by ICP-AES; format: cell-based, human; conditions: cotreatment with Zn^2+
Outline: as §5

[24] = system: malignant pleural effusion cells (PE1005339); test: 12-point dose–response assay in malignant pleural effusion cells; format: cell-based, human; conditions: PE1005339 tumor cells; 12-point dose–response; 4 days
Outline: (§6)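 Dose–response after 4 days of treatment in immortalized primary human mammary epithelial cells (hTERT-HMEC) or in primary metastatic, chemoresistant breast cancer cells from a patient's malignant pleural effusion. A 12-point series is stated for the effusion cells. Mean and SD of three replicates.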

[25] = system: metal trafficking genes in MCF-7 cells; test: RT-PCR of metal trafficking gene induction; format: cell-based, human; conditions: ZNA 30 μM, 3 or 24 h, normalized to GAPDH
Outline: as §4

[26] = system: hTERT-HMEC; test: dose–response assay in immortalized mammary epithelial cells; format: cell-based, human; conditions: therapeutic window; hTERT-HMEC per Figure 2C; 4 days
Outline: as §6

[27] = system: MCF-7 cells; test: cell death by propidium iodide staining and flow cytometry; format: cell-based, human; conditions: cotreatment with ZnSO4, within 24 h
Outline: (§7)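 Cells treated 24 h with test compound combined with ZnSO4, then stained with propidium iodide and analysed by flow cytometry. Mean and SEM of three replicates, normalized to the control sample.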

[28] = system: MT1 and MT2 in renal and hepatic tissue; test: RT-PCR of metallothionein expression in tissue of treated mice; format: in vivo; conditions: 100 mg/kg intraperitoneal, nontumor bearing FVB/NJ mice
Outline: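 Nontumor-bearing FVB/NJ mice received 100 mg/kg test compound intraperitoneally or vehicle, and were sampled 3 or 24 h later. MT1 and MT2 expression in kidney and liver was measured by real-time PCR, normalised to β-actin and expressed relative to controls.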

[29] = system: MCF-10A; test: cell death by propidium iodide staining and flow cytometry; format: cell-based, human
Outline: as §7

[30] = system: immortalized human mammary epithelial cells (hTERT-HMEC); conditions: 10 μM; cited from earlier work
[31] = system: epidermal growth factor (EGF)-stimulated DNA synthesis; conditions: cited from earlier work
[32] = system: primary metastatic tumor cells derived from malignant pleural effusions (PEs) of breast cancer patients; conditions: 10 μM; PE cells; cited from earlier work

Compound: Oc1c(I)cc(Cl)c2cccnc12 [clioquinol]
- organoids killed ([1]; compound alone): 100%
- organoids killed ([1]; with ZnSO4): 100%
- IC50 [2]: 5 to 50 µM
- cytotoxic effect of combination with ZnSO4, time-course [3]: cytotoxic toward all cell types tested
- intracellular Zn^2+ levels (FluoZin-3) [4]: increase in intracellular Zn^2+
- toxicity of combination with ZnSO4 [5]: toxic to both transformed and untransformed cells

Compound: O=S(=O)([O-])[O-].[Zn+2] [ZnSO4]
- delay in branching morphogenesis [1]: 24 h

Compound: COc1ccc(-c2c(Cc3ccccc3)[nH]/c(=N\C(=O)c3ccccc3F)n2C)cc1 [ZNA, zinaamidole A]
- organoids healthy with no visible extruding cells ([1]; combination ZNA/ZnSO4, 144 h): Greater than 60%
- organoids with either full or partial branching ([1]; combination ZNA/ZnSO4, 144 h): approximately 90%
- delay in branching morphogenesis [1]: 24 h
- FluoZin-3 and LysoTracker overlap [6]: significant increase
- cell viability [7]: decreased cell viability
- sensitivity (cell viability) [8]: reduced sensitivity
- EdU incorporation ([9]; ZNA (30 μM)/ZnSO4 (30 μM)): complete block
- EdU incorporation ([9]; ZNA alone 30 μM): only a partial reduction
- intracellular Zn^2+ on cotreatment with Actinomycin D versus ZNA-alone ([10]; 24 h, with ACTD): statistically significant increase
- increase in FluoZin-3 fluorescence (intracellular Zn^2+) ([10]; 48 h, no exogenous Zn^2+): 13 fold
- intracellular Zn^2+ concentration (FluoZin-3) ([10]; in the presence of 30 μM Zn^2+, 3 h): 170 times
- metal trafficking gene expression [11]: 5 fold
- cytotoxic effect of combination with ZnSO4, time-course [3]: only observed in the transformed cell line
- effect on long-term proliferative potential (colonies) [12]: greatly attenuated
- total cellular Zn^2+ (ICP-AES) [13]: increase in total cellular Zn^2+
- effect on cell viability in combination with Zn^2+ ([14]; MCF-10A and MCF-7, 24 h, ATP): highly synergistic and cancer selective
- effect on cell viability in cotreatment with Cu^2+ ([14]; MCF-10 and MCF-7, 24 h, ATP): nonselective cell death
- effect on cell viability with Ni, Co, and Mn compared to ZNA alone ([14]; broader series of metals): minimal changes in cell viability
- effect on cell viability in combination with Fe^2+ ([14]; untransformed and transformed cell lines, 24 h, ATP): relatively little effect
- potency and selectivity (EC50 in MCF-7, ΔAUC between MCF-7 and MCF-10A) [15]: significant increase in potency and selectivity; also recorded: greatest balance of potency and selectivity
- survival versus control-treated or ZnSO4-only groups ([16]; ZNA 100 mg/kg i.p. once a day plus 25 mM ZnSO4 in drinking water, 21 days): significant survival advantage
- general toxicity, adverse reactions, body weight ([16]; ZNA 100 mg/kg i.p. once a day, 21 days): no general toxicity, adverse reactions, or decreases in body weight
- survival versus control-treated or ZnSO4-only groups ([16]; ZNA alone 100 mg/kg i.p. once a day for 21 days): significant survival advantage
- general toxicity, adverse reactions, body weight ([16]; combination of ZNA and ZnSO4, 21 days): no general toxicity, adverse reactions, or decreases in body weight
- cytosolic cathepsin activity ([17]; MCF-7, combination of ZNA and ZnSO4, 6 h): significant increase
- cytosolic cathepsins B, D, and L relative to untreated cells ([17]; MCF-7s, ZNA/ZnSO4, cytoplasmic fractionation): increase
- increase in intracellular Zn^2+ (FluoZin-3) ([18]; 48 h, no exogenous Zn^2+): 2 fold
- intracellular Zn^2+ level versus vehicle control (FluoZin-3) ([18]; cotreatment with Zn^2+): less than 10 fold
- organoids with strong cell extrusion phenotype ([19]; ZNA-alone): about 70%
- organoids to which treatment was cytotoxic ([19]; ZNA/ZnSO4 cotreatment): over 80%
- EdU incorporation ([20]; ZNA (30 μM)/ZnSO4 (30 μM)): only partially inhibiting
- EdU incorporation ([20]; ZNA alone 30 μM): only a partial reduction
- long-term proliferative potential (colonies) [21]: significantly affected long-term proliferative potential
- caspase 3/7, 8, or 9 activity ([22]; ZNA alone, MDA-MB-231, MCF-10A): either minimal or not observed
- caspase 3/7, 8, or 9 activity ([22]; ZNA/ZnSO4, MDA-MB-231, MCF-10A): either minimal or not observed
- total cellular Zn^2+ (ICP-AES) [23]: below detectable levels
- EC50 [24]: 4.12 µM
- metal trafficking gene expression [25]: 75 fold
- IC50 [26]: > 100 µM
- cell death [27]: > 80%
- MT1 and MT2 expression versus control treated mice ([28]; 3 h): increased
- MT1 and MT2 expression ([28]; 24 h): decreased
- cell death ([29]; ZNA alone, 24 h): unaffected
- cell death ([29]; combination with ZnSO4, 24 h): unaffected

Compound: naamidine A
- organoids killed ([1]; compound alone): 100%
- effect of exogenous ZnSO4 on cytotoxic effects in organoids ([1]; with exogenous ZnSO4): rescued the cytotoxic effects
- intracellular Zn^2+ levels (FluoZin-3) [4]: decreased or unchanged
- decrease in cell viability [30]: 100%
- inhibition of EGF-stimulated DNA synthesis [31]: submicromolar
- decrease in cell viability [32]: 100%
